pEC50: −log10 of the molar value.
Legend:
[1] = biological target: T1, Glucose-dependent insulinotropic receptor (Homo sapiens, UniProt Q8TDV5); assay: Agonist activity at human GPR119 transfected in HEK293 cells assessed as concentration for 50 % cAMP stimulation of oleylethanolamine; format: functional, cell-based
T1 sequence (Q8TDV5 whole entry): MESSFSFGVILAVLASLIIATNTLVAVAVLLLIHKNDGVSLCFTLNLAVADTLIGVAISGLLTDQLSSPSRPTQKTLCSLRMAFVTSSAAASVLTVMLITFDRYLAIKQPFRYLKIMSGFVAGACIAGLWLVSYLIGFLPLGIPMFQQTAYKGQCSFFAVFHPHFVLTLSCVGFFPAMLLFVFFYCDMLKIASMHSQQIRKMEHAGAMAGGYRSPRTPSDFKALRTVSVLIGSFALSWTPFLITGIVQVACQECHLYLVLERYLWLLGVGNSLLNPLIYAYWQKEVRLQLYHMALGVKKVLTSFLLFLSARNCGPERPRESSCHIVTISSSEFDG
How it was run: (§1)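 HEK293 cells seeded at 4 × 10³ cells/well and grown 24 h, then transiently transfected with a human GPR119 expression plasmid by lipofection. After 24 h, compounds were applied in KRBH buffer with 0.1% BSA and IBMX for 60 min at 37 °C. Cells were lysed 10 min at room temperature (phosphate/KF/Triton, pH 7.0), and cAMP was read by HTRF.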

[2] = biological target: T2, Glucose-dependent insulinotropic receptor (Homo sapiens) (UniProt Q8TDV5); assay: Agonist activity at human GPR119 transfected in HEK293 cells assessed as cAMP stimulation relative to maximal effect of oleylethanolamine; format: functional, cell-based; how it was run: as §1
T2 sequence (whole entry): T1 sequence (Q8TDV5 whole entry)

| pEC50 [1] | Emax [2] | Structure (SMILES) |
| --- | --- | --- |
|  | 69% | CC(C)(C)OC(=O)N1[C@@H]2CC[C@H]1C[C@@H](Oc1ncnc(Nc3ccc(S(C)(=O)=O)cc3)c1[N+](=O)[O-])C2 (stereo in doubt; 13) [listing 1 of 2 here] |
|  | 100% | CCCCCCCC/C=C\CCCCCCCC(=O)NCCO |
|  | 99% | CC(C)(C)OC(=O)N1[C@@H]2CC[C@H]1C[C@@H](Oc1ncnc(Nc3ccc(S(C)(=O)=O)cc3)c1[N+](=O)[O-])C2 (stereo in doubt; 11) [listing 2 of 2 here] |
| 7.84 |  | CC(C)(C)OC(=O)N1[C@@H]2CC[C@H]1C[C@@H](Oc1ncnc(Nc3ccc(S(C)(=O)=O)cc3)c1[N+](=O)[O-])C2 (stereo in doubt; 13) [listing 2 of 2 here] |
| < 5.00 | 41% | CC(C)(C)OC(=O)N1[C@@H]2CC[C@H]1C[C@@H](CNc1ncnc(Nc3ccc(S(C)(=O)=O)cc3)c1[N+](=O)[O-])C2 |

The next lines start with the molecule.

| Structure (SMILES) | pEC50 [1] | Emax [2] |
| --- | --- | --- |
| CC(C)(C)OC(=O)N1[C@@H]2CC[C@H]1C[C@@H](Oc1ncnc(Nc3ccc(S(C)(=O)=O)cc3F)c1[N+](=O)[O-])C2 (stereo in doubt; 14) [listing 1 of 2 here] | 8.85 |  |
| CC(C)(C)OC(=O)N1[C@@H]2CC[C@H]1C[C@@H](Oc1ncnc(Nc3ccc(S(C)(=O)=O)cc3)c1[N+](=O)[O-])C2 (stereo in doubt; 11) [listing 1 of 2 here] | 8.31 |  |
| CC(C)(C)OC(=O)N1[C@@H]2CC[C@H]1C[C@@H](Oc1ncnc(Nc3ccc(S(C)(=O)=O)cc3F)c1[N+](=O)[O-])C2 (stereo in doubt; 14) [listing 2 of 2 here] |  | 65% |
| CC(C)(C)OC(=O)N1[C@@H]2CC[C@H]1C[C@@H](CNc1ncnc(Nc3ccc(S(C)(=O)=O)cc3F)c1[N+](=O)[O-])C2 | 8.17 | 53% |
| CC(C)(C)OC(=O)N1[C@@H]2CC[C@H]1C[C@H](Nc1ncnc(Nc3ccc(S(C)(=O)=O)cc3)c1[N+](=O)[O-])C2 | 7.94 | 139% |
| CC(C)(C)OC(=O)N1[C@@H]2CC[C@H]1C[C@@H](Oc1ncnc(Nc3ccc(S(C)(=O)=O)cc3F)c1[N+](=O)[O-])C2 (stereo in doubt; 12) [listing 1 of 2 here] | 8.82 |  |
| CC(C)(C)OC(=O)N1[C@@H]2CC[C@H]1C[C@H](Nc1ncnc(Nc3ccc(S(C)(=O)=O)cc3F)c1[N+](=O)[O-])C2 | 8.82 | 99% |
| CC(C)(C)OC(=O)N1[C@@H]2CC[C@H]1C[C@@H](Oc1ncnc(Nc3ccc(S(C)(=O)=O)cc3F)c1[N+](=O)[O-])C2 (stereo in doubt; 12) [listing 2 of 2 here] |  | 116% |

— ChEMBL document CHEMBL2321661, “Synthesis and biological evaluation of 5-nitropyrimidine analogs with azabicyclic substituents as GPR119 agonists” (Bioorg Med Chem Lett, 2013)
